# Screens: PubChem BioAssay, Johns Hopkins Ion Channel Center
# KCNQ1 inh: inhibitors of human KCNQ1 channel, primary screen, cell-based, thallium flux, high-throughput; Potassium voltage-gated channel subfamily KQT member 1 (Homo sapiens), P51787; CHO-K1 KCNQ1, FluxOR thallium flux fluorescence; hits give high values; B-score at 10 µM; actives 1.3% (n = 310,000); AID 2642, 2010;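 active means compounds whose thallium flux B-score, printed positive for inhibition, exceeds three library SD while starting fluorescence stays within three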;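 further: channel opened by potassium depolarization with thallium stimulus after 20 min compound exposure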
# hERG protect: hERG rescue from dofetilide block, primary screen, cell-based, CHO-hERG, FluxOR thallium flux, dofetilide IC70; activation (rescue from dofetilide block), less the hit threshold, % at 10 µM; Voltage-gated inwardly rectifying potassium channel KCNH2 (Homo sapiens), Q12809; dofetilide IC70 present; actives 0.51% (n = 310,000);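 active means activation above the mean of controls blocked by dofetilide plus 5 SD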;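 further: thallium influx through hERG after potassium depolarization seen as dye fluorescence rise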
# Kir21 block: inhibitors of mouse Kir2.1 inward-rectifier potassium channel. HEK293-Kir2.1, FluxOR thallium flux fluorescence; hits give low values. actives 0.85% (n = 310,000). Inward rectifier potassium channel 2 (Mus musculus), P35561. B-score at 10 µM. AID 1672, 2009;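 active means fluorescence ratio B-score at or below minus 3 SD of library scores, with starting-brightness B-score within 2 SD, cut at about -4.2 in these data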;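 further: channel flux triggered by added potassium and thallium sulfate stimulus; B-score of peak minus minimum fluorescence over baseline after thallium stimulus; more negative B-score means stronger Kir2.1 block with less thallium influx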
# Target sequence (P35561 whole entry, looked up): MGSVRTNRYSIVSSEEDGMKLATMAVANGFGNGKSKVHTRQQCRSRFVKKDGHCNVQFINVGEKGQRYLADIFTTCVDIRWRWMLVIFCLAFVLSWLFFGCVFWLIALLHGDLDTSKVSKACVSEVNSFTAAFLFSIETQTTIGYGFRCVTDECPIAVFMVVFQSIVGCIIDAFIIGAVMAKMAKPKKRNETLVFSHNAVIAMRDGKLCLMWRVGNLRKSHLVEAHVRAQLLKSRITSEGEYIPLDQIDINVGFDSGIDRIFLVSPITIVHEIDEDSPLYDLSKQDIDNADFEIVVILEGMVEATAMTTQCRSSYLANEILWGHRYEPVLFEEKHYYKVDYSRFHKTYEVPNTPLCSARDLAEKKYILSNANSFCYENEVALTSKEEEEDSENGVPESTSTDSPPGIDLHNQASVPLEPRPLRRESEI
# KCNK3 block: human KCNK3 channel inhibitors, primary screen, CHO cells, FluxOR thallium flux, B-score | FluxOR fluorescence; hits give low values | AID 602410, 2012 | actives 0.84% (n = 340,000) | Potassium channel subfamily K member 3 (Homo sapiens), O14649 | B-score at 10 µM;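 active means B-score under library mean minus 4 SD, starting fluorescence ratio at most library mean plus 5 SD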;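 further: more negative B-score means stronger inhibition of thallium flux through KCNK3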
# KCNK9 inh: KCNK9 potassium channel inhibitors, primary screen, HEK293 cells, thallium flux | B-score at 10 µM | Potassium channel subfamily K member 9 (Homo sapiens), Q9NPC2 | FluxOR thallium flux fluorescence; hits give low values | actives 1.2% (n = 310,000) | AID 488922, 2010;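 active means ratio B-score over 3 SD below the library mean, with starting fluorescence within 5 SD of its mean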;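 further: negative B-score means less thallium flux so channel inhibition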
# KCNQ1 act: potentiators or activators of KCNQ1 channel, primary screen, cell-based, thallium flux, high-throughput. CHO-K1 KCNQ1, thallium flux FluxOR fluorescence; hits give high values. AID 2648, 2010. Potassium voltage-gated channel subfamily KQT member 1 (Homo sapiens), P51787. B-score at 10 µM. actives 0.35% (n = 310,000);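 active means fluorescence ratio B-score, a plate-corrected score, at least three library SD, with initial intensity B-score within 5 SD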
#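 System: Stable KCNQ1 CHO-K1 line | Incubation: 90 min dye loading and 20 min compound exposure, both at room temperature | Measure: Ratio B score | Medium: Assay buffer for compound exposure, DMSO matched across wells | Compound dosing: Single-concentration screen | Probe or stimulus: K+/Tl+ depolarizing stimulus | Measured by: Kinetic FluxOR fluorescence, 10 s baseline plus 110 s post-stimulus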
# KCNK9 inh conf: KCNK9 potassium channel inhibitors, confirmation, HEK293 cells, thallium flux, duplicate; shares compounds with KCNK9 inh; FluxOR thallium flux fluorescence; inhibition, % at 10 µM; actives 43% (n = 4,900); AID 492992, 2010;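 active means thallium signal inhibited by more than 5 SD of the compound-free buffer control wells, on both duplicate plates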;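 further: 0% = assay buffer control wells without compound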
# Kir21 sel: mouse Kir2.1 channel inhibition, confirmation, selectivity assay for KCNK9 modulator project, cell-based, HEK293, thallium flux. actives 4% (n = 4,900). shares compounds with KCNK9 inh. inhibition, % at 10 µM. AID 492993, 2010. Kir2.1 cells, FluxOR thallium flux fluorescence;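 active means thallium signal drop more than 5 SD beyond the mean of the no-compound control wells, seen in both duplicate plates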;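 further: signal is fluorescence rise after thallium addition divided by baseline fluorescence; plate controls were assay buffer only for no effect and full block by chlorpromazine control for full effect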
# HEK293 Tl ctr: thallium flux in non-induced HEK293 cells, confirmation, counter-screen for KCNK9 inhibitor project, cell-based, second counter screen, non-induced KCNK9-HEK293 | shares compounds with KCNK9 inh | FluxOR thallium flux | inhibition, % at 10 µM | actives 40% (n = 4,900);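 active means thallium signal drop beyond 5 SD of the untreated control mean, on both duplicate plates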;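 further: plate controls were buffer only IC0 wells for no effect and SID17386958 at its maximal inhibitory level for full effect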
# Active calls of the source: *; i = inactive; / = no result shown. Shown are actives, neighbours in structure and some others; about 3.7% of the full set was active somewhere.
SMILES,KCNQ1 inh,hERG protect,Kir21 block,KCNK3 block,KCNK9 inh,KCNQ1 act,KCNK9 inh conf,Kir21 sel,HEK293 Tl ctr
COc1ccc(NC(=O)CN2CCN(c3c(C)cc(C)cc3C)CC2)cc1,i,-8,0.35,i,i,i,i,40%*,i
O=C1c2ccccc2NC(c2ccc(Br)o2)N1O (centres undefined),/,/,/,i,/,/,/,/,/
CCC(OCC(O)CN1CCN(CCN2C(=O)c3cccc4cccc(c34)C2=O)CC1)c1ccccc1 (centres undefined),i,-18,-0.91,i,i,i,i,i,i
CCN1CCN(C(=O)c2ccc3nc(-c4ccccc4)c(-c4ccccc4)nc3c2)CC1,i,-13,0.03,i,i,i,/,/,/
O=C(CN1CCC(O)(c2cccc(F)c2)CC1)NCCc1c[nH]c2ccccc12,i,-7,-0.91,i,i,i,/,/,/
CN(Cc1ccccc1)C(=O)c1ccc(NC(=O)Cc2ccc(NC(=O)C3CCCN(C(=O)C4CC4)C3)cc2)cc1 (centres undefined),/,/,/,i,/,/,/,/,/
c1ccc(CC2CCN(Cc3nc(-c4ccccc4)no3)CC2)cc1,i,-12,-1.4,i,i,i,i,i,i
CC(C)(C)c1ccc(C(=S)N2CCN(c3ccccc3)CC2)cc1,6*,-8,0.39,i,i,i,i,i,i
CCOC(=O)CN1C(=O)Nc2ccc(Br)cc2C1c1ccccc1 (centres undefined),i,-16,-1.6,i,i,i,/,/,/
CC(OCCN1CCCC1)(c1ccc(F)cc1)c1ccc(F)cc1,i,-6,-3,i,i,i,/,/,/
CCOC(=O)C(CSCC(=O)c1ccc(Br)cc1)NC(=O)OC(C)(C)C (centres undefined),i,-7,-0.36,/,i,i,/,/,/
COc1cc(C)ccc1OCC(=O)OCC(=O)NCC1CCCCC1,/,/,/,i,/,/,/,/,/
Cc1ccc(Nc2nc3ccccc3nc2-n2nc(C)cc2C)cc1,i,-10,0.91,i,-9.8*,i,57%*,i,32%*
CC(C)Oc1ccc(Cn2c(=O)sc3ccccc32)cc1,i,-6,1.1,i,i,i,i,i,30%*
CCOC(=O)c1c(C)n(C)c2ccc(OC(=O)c3ccc(N4C(=O)CCC4=O)cc3)cc12,i,-8,0.77,i,i,i,/,/,/
Cc1cnc(C(=O)NCC(=O)Nc2ccccc2Br)cn1,/,/,/,i,/,/,/,/,/
CC(C)N(Cc1ccccc1)C(=O)COC(=O)c1ccc(S(=O)(=O)N2CCOCC2)cc1,/,/,/,i,/,/,/,/,/
CN(CCc1ccccc1)C(=O)c1cc(COc2ccc(F)cc2Cl)on1,i,-8,-0.71,i,i,i,i,i,i
CCN1CCN(CCCNC(=O)c2ccc3c(c2)NC(=O)/C(=C\c2cccc(C)c2)S3)CC1,i,-33,-4.1,i,i,i,/,/,/
O=C(NCCc1cn2ccccc2n1)c1ccccc1F,i,-3,0.06,i,i,i,/,/,/
CN(Cc1ccc2ccccc2c1)C(=O)c1ccc(C(F)(F)F)cc1,i,-8,0.18,i,i,i,i,i,38%*
CCCC(=O)Nc1ccc(Cl)c(NC(=O)C(C)(C)C)c1,i,-5,-0.1,i,i,i,/,/,/
Cc1ccc2[nH]cc(/C=C/c3cc[n+](C)cc3)c2c1,i,-32,-16,i,i,i,/,/,/
Cc1ccc(SCCNC(=S)Nc2ccc(C)cc2C)cc1,i,0,0.82,i,i,i,i,i,i
O=C(OCC(=O)N1CCc2ccccc21)c1cccc(S(=O)(=O)N2CCCc3ccccc32)c1,i,-4,-1.4,i,i,i,i,i,i
SMILES,KCNQ1 inh,hERG protect,Kir21 block,KCNK3 block,KCNK9 inh,KCNQ1 act,KCNK9 inh conf,Kir21 sel,HEK293 Tl ctr
CCOc1ccc(C(C(=O)NC2CCCC2)N(Cc2ccccc2)C(=O)c2nsc(Cl)c2Cl)cc1 (centres undefined),i,-6,-0.6,i,-15*,i,72%*,i,40%*
CSCC(=O)Nc1ccc(F)c(Cl)c1,i,-7,2,i,i,i,i,i,i
Cc1c(C)c2cccnc2c2ncccc12,/,/,/,i,/,/,/,/,/
COc1ccc(-c2oc(NC(=O)c3ccc(C)cc3)c(C#N)c2-c2ccc(OC)cc2)cc1,i,-1,2.5,i,i,i,/,/,/
Oc1c(Br)cc(Br)cc1/C=N/c1nccs1,/,/,/,i,/,/,/,/,/
Clc1ccc(/C=C/c2nc3ccccc3[nH]2)cc1,i,-7,1.2,i,i,i,/,/,/
COc1ccc(C(=O)Nn2c(SCC(=O)N3CCC(C)CC3)nc3ccccc3c2=O)cc1,i,-10,0.3,i,i,i,/,/,/
COC(=O)CNC(c1ccccc1)c1cc(Br)ccc1NC(=O)CNC(=O)OCc1ccccc1 (centres undefined),i,-6,1.2,i,-15*,i,64%*,i,32%*
Cc1oc(-c2cccc(C(F)(F)F)c2)nc1CN1CCN(c2ccccn2)CC1,i,-18,-0.13,i,i,i,i,i,i
CN(C)C1=NC[C@H](Cc2ccccc2)N1CC1CCCCCC1,/,/,/,i,/,/,/,/,/
